≈ marks a conversion by molar mass, not a printed value.
Assays:
[1] = tested on: Rhodotorula mucilaginosa; assay: Antifungal activity against Rhodotorula mucilaginosa IFO 0001; format: functional
In short: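 Compounds dissolved in DMF; MIC by serial 2-fold agar dilution on Sabouraud dextrose agar, read after 48 h cultivation at 25 °C.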

[2] = species: Bos taurus; assay: Respiratory inhibition in bovine heart submitochondrial particles; format: functional
In short: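 Bovine heart submitochondrial particles prepared by the Matsuno-Yagi and Hatefi method; uncoupler-stimulated respiration with 10 mM succinate as substrate, oxygen consumption followed by oxygen electrode at 25 °C.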

Structure (SMILES) | MIC [1] [mg/L] | pI50 [2]
CCCCCCOC(=O)C[C@H](NC(=O)c1ccc(OC)c(OC)c1O)C(=O)OCCCCCC | > 100 | 4.9
CCCCCCCOC(=O)CC[C@H](NC(=O)c1nccc(OC)c1O)C(=O)OCCCCCCC | 50 (≈ 101 µM) | –
CCCCCCOC(=O)C[C@H](NC(=O)c1nccc(OC)c1O)C(=O)OCCCCCC | 100 (≈ 221 µM) | –
CCCCCOC(=O)CC[C@H](NC(=O)c1nccc(OC)c1O)C(=O)OCCCCC | 12.5 (≈ 28.5 µM) | –
COc1ccnc(C(=O)N[C@H]2COC(=O)[C@H](Cc3ccccc3)[C@@H](OC(=O)C(C)C)[C@H](C)OC2=O)c1O | < 0.1 | 6
CCCCCCCCOC(=O)CC[C@H](NC(=O)c1nccc(OC)c1O)C(=O)OCCCCCCCC | > 100 | 5.7
CCCCCCOC(=O)CC[C@@H](NC(=O)c1nccc(OC)c1O)C(=O)OCCCCCC | 100 (≈ 214 µM) | –
CCCCCCOC(=O)C[C@H](NC(=O)c1cc(O)c(OC)c(OC)c1O)C(=O)OCCCCCC | 100 (≈ 201 µM) | 5
CCCCCCOC(=O)CC[C@H](NC(=O)c1nccc(OC)c1O)C(=O)OCCCCCC | 3.13 (≈ 6.71 µM) | 6
CCCCCCOC(=O)CC[C@H](NC(=O)c1cccc(NC=O)c1O)C(=O)OCCCCCC | > 100 | 7.1
CCCC[C@H]1C(=O)O[C@H](C)[C@H](NC(=O)c2cccc(NC=O)c2O)C(=O)O[C@@H](C)[C@@H]1OC(=O)CC(C)C [ANTIMYCIN A3] | 0.39 (≈ 0.749 µM) | 7.4

Reference: ChEMBL document CHEMBL1147806, “Structure-activity relationship studies on UK-2A, a novel antifungal antibiotic from Streptomyces sp. 517-02. Part 5: Roles of the 9-membered dilactone-ring moiety in respiratory inhibition” (2006)
